Source: PubChem (several laboratories)
Myeloid diff MLP – myeloid differentiation induction. ER-HoxA9 myeloid progenitors, lysozyme-GFP differentiation, flow cytometry. calls only at 10 µM. 1% of 360,000 active. AID 624256;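 active = normalized GFP-positive differentiation at or above the plate's own cutoff, the solvent-only control mean plus 3 SD; inconclusive = no clear call, values can overlap the other calls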;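 note: cells exposed to compound for four days before flow analysis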
HCV core dimer – blocks dimerization of HCV core protein. AID 1899. TR-FRET GST/Flag-core106 dimerization, 1536-well. inhibition, % at 5 µM. 0.33% of 300,000 active;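 active = inhibition above the mean of all tested compounds plus 3 SD, set per screening campaign, cut at about 45% in these data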
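System: GST-tagged and Flag-tagged HCV core protein residues 1-106 / Input: core106 proteins, GST 13.5 nM and Flag 17 nM / Buffer or medium: KF-containing HEPES buffer, pH 7.45, DTT, CHAPS, BSA / Probe or stimulus: Eu-anti-GST and XL665-anti-Flag labelled anti-tag antibodies / Schedule: 4 h, 22.5 °C incubation / Technique: TR-FRET 671 and 617 nm emission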
PP1 inh – PP1-alpha (human) inhibition in PP5 counter-screen; inhibition, % at 6.7 µM; P62136; 0.9% of 320,000 active; AID 2235; purified PP1alpha, OMFP fluorescence;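 active = inhibition above the mean inhibition of all tested compounds plus 3 SD, computed separately for each screening campaign, cut at about 15% in these data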
CTSL1 counter – blocks F. hepatica cathepsin L1 in PFM18AAP counter-screen; recombinant F. hepatica cathepsin L1, Z-Leu-Arg-MCA fluorescence; inhibition, % at 5.96 µM; 0.49% of 300,000 active;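 active = inhibition above the mean of all tested compounds plus 3 SD, set per screening campaign, cut at about 17% in these data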
PP5 inh – blocks human protein phosphatase 5 activity; P53041; purified PP5c, OMFP substrate fluorescence; inhibition, % at 6.7 µM; 0.18% of 320,000 active;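 active = inhibition above the campaign's mean inhibition across all tested compounds plus 3 SD, cut at about 9.5% in these data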
Target sequence (P53041 whole entry, looked up): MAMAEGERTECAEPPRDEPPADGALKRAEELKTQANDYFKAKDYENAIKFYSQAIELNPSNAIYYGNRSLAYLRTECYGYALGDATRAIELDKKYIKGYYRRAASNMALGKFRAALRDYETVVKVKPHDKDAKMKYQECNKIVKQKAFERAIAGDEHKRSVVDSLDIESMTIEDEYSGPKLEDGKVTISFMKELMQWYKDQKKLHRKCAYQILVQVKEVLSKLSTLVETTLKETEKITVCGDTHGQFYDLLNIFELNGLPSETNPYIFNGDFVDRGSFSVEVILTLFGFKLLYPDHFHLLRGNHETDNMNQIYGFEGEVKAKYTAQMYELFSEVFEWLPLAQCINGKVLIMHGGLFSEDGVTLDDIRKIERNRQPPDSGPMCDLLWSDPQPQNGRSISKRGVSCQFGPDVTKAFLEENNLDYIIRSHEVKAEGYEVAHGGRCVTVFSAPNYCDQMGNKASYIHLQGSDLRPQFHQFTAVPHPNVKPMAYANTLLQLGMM
NadD inh – inhibitors of Staphylococcus aureus NadD; AID 602399; inhibition, % at 20 µM; purified NadD enzyme, colorimetric absorbance read-out; 0.78% of 360,000 active; in the data active = inhibition above about 26%
Large screens that a line does not name were inactive. A selection: hits, their analogues and other compounds. The true share with any hit is near 3.1%.

CCN(CC)S(=O)(=O)c1ccc2[nH]cc(C(=O)NC3CC3)c(=O)c2c1	none
CN(C)c1ccc(C(=O)C(=O)N2CCN(c3ccccc3)CC2)cc1	none (no result: HCV core dimer, PP1 inh, CTSL1 counter, PP5 inh, NadD inh)
COCCNC(=O)C1CCCN(C(=O)c2cncc(Br)c2)CC1 (stereo not given)	none (no result: HCV core dimer, PP1 inh, CTSL1 counter, PP5 inh)
COc1ccccc1C(=O)Nc1nnc([C@@H]2C[C@H](O)[C@@H](CO)O2)s1	none (no result: HCV core dimer, PP1 inh, CTSL1 counter, PP5 inh)
COc1cc(NC(=O)CCc2nnc3ccc(N4CCCCC4)nn23)cc(OC)c1OC	Myeloid diff MLP active
Cc1nc(N)sc1-c1csc(Nc2cc(N(C)C)ccc2Cl)n1	NadD inh 42 (no result: HCV core dimer, PP1 inh, CTSL1 counter, PP5 inh)
COc1ccc(NC(=O)c2cn(-c3ccccc3)nc2-c2ccncc2)cc1	none
CC1(C)CNc2cc(N)ccc2S1	Myeloid diff MLP active
COc1ccc(S(=O)(=O)NCC(=O)N(CC(=O)NCc2ccco2)C2CCCC2)cc1	none
CCN1CCN(CCNC(=O)c2ccc(/C=C3/Sc4ccccc4N(Cc4ccccc4C)C3=O)cc2)CC1	Myeloid diff MLP active (no result: HCV core dimer, PP1 inh, CTSL1 counter, PP5 inh)
CCOc1cc(/C=N/NC(N)=O)ccc1OCC(=O)Nc1ccc(C)c(C)c1	none
CC12CCC(=O)N1C(C(=O)N1CCN(S(=O)(=O)c3cccc(Cl)c3)CC1)CS2 (stereo not given)	none
CCOC(=O)Cn1c(=O)c(-c2cc(Br)ccc2N)nc2ccccc21	Myeloid diff MLP active
CCOc1cc(/C=C2\C(=O)N(c3nc(-c4ccc(Br)cc4)cs3)N=C2c2ccccc2)ccc1O	HCV core dimer 55, NadD inh 77
O=C(CCl)Nc1cccc(Oc2ccccc2)c1	CTSL1 counter 43
CCCCNC(=O)OCCNC(=O)Oc1cccc(C)c1	CTSL1 counter 45
Cc1ccc(C2C(C#N)=C(N)SC(N)=C2C#N)cc1	none (no result: HCV core dimer, PP1 inh, CTSL1 counter, PP5 inh)
CCCCCN(C(=O)CCC(=O)OCc1cccc(C(F)(F)F)c1)c1c(N)n(CCCC)c(=O)[nH]c1=O	none
CCC1c2ccc(C)n2CCN1C(=O)Nc1ccccc1C(=O)OC (stereo not given)	none
C=Cc1ccc(Cn2nc(-c3ccc(C)cc3)ccc2=O)cc1	none (no result: Myeloid diff MLP)
CCCCN(C(=O)c1ccc(-c2ccc([N+](=O)[O-])cc2)o1)c1c(N)n(CCCC)c(=O)[nH]c1=O	none (no result: Myeloid diff MLP)
CCN1C(=O)N2C[C@H]3CON(C)[C@H]3C[C@H]2c2ccccc21	none (no result: HCV core dimer, PP1 inh, CTSL1 counter, PP5 inh)
COc1cc(C(F)(F)F)nc(-c2ccccn2)n1	none
O=C(Cn1cnc2ccccc2c1=O)Nc1nc2ccccc2s1	none
CC(C)N(C(=O)Nc1ccc2nsnc2c1)C(C)C	CTSL1 counter 114 (no result: Myeloid diff MLP, NadD inh)
COc1cccc(CNC(=O)C2CCN(S(=O)(=O)N3CCC(C)CC3)CC2)c1	none
CCOc1ccccc1/C=N\Nc1cnn(Cc2ccccc2)c(=O)c1Cl	PP1 inh 16
CC(c1ccccc1)N1CC(C(=O)Nc2ccc(F)cc2)CC1=O (stereo not given)	none (no result: HCV core dimer, CTSL1 counter)
Cc1nc2ccccc2c(=O)n1/N=C/c1ccccc1	none
Cc1ccc(C)c(NC2=C(Cl)C(=O)OC2OC(=O)c2ccco2)c1 (stereo not given)	none
Cc1cccc(CSc2nc3nc(C)cc(C)n3n2)c1	Myeloid diff MLP active
O=S1(=O)N=C(N(CCO)/N=C/c2ccc(Cl)cc2)c2ccccc21	none
Cn1cc(S(=O)(=O)NC[C@H]2O[C@@H](n3ccc(=O)[nH]c3=O)[C@H](O)[C@@H]2O)cn1	none (no result: HCV core dimer, PP1 inh, CTSL1 counter, PP5 inh)
O=C(CC(c1ccco1)C1CCCCC1=O)c1ccccc1 (stereo not given)	CTSL1 counter 52.0
CCCc1cc(C(=O)Nc2ccc(C(C)=O)cc2)no1	CTSL1 counter 17
Cc1cccc(N2CCN(C(=O)CSc3ccsc3[N+](=O)[O-])CC2C)c1 (stereo not given)	HCV core dimer 57
CCOc1ccc(OCC(=O)Nc2ccc(N3CCCCC3)cc2)cc1	none
O=c1c2ccccc2sc2ccc(NCCCN3CCOCC3)cc12	Myeloid diff MLP active
N#CC(C#N)=c1ccc2c(c1)N1C3=C(CCCC3)CC3CCCCC31N=2 (stereo not given)	Myeloid diff MLP active
CCN(CC(=O)Nc1c(F)cccc1F)C(=O)c1ccc2ccccc2n1	none
CC(C)c1cc(C(=O)N2CCCC(N3CCN(c4ccc(F)cc4)CC3)C2)n(C)n1 (stereo not given)	none (no result: HCV core dimer, PP1 inh, CTSL1 counter, PP5 inh)
O=C(CCc1nc2sc3c(c2c(=O)[nH]1)CCCC3)Nc1ccccc1Cl	PP1 inh 16
CN1C(=O)C(C)(C)c2cc(S(=O)(=O)N3CCN(c4ccc(F)cc4)CC3)ccc21	none
Cn1c(=O)oc2cc(S(=O)(=O)N3CCC(C(=O)N4CCN(c5ccccc5)CC4)CC3)ccc21	none
O=C(Nc1cccc2c1C(=O)NC2=O)c1ccc(N2C(=O)CCC2=O)cc1	CTSL1 counter 42
Cc1cccc(N2CCN(CC(=O)Nc3ccc(S(=O)(=O)N4CCOCC4)cc3)CC2)c1C	Myeloid diff MLP active
Cc1cc(=O)n2nc(N3CCCC(C(=O)N4CCN(c5ccccc5)CC4)C3)sc2n1 (stereo not given)	CTSL1 counter 17
CCOC(=O)C1CCN(S(=O)(=O)c2cn(C)cn2)CC1	none
O=C(CN1CCN(S(=O)(=O)c2ccc(F)c(F)c2)CC1)Nc1ccccc1C(=O)NC1CC1	none (no result: HCV core dimer, CTSL1 counter)
COc1ccccc1NC(=O)COC(=O)c1ccc([N+](=O)[O-])s1	CTSL1 counter 22
Cc1ccc(/C=C2/SC(=S)N(CCCC(=O)Nc3cc([N+](=O)[O-])ccc3O)C2=O)cc1	NadD inh 51
COc1ccccc1NC(=O)c1ccc(NC(=O)c2ccc(=O)[nH]c2)cc1	none (no result: HCV core dimer, CTSL1 counter)
C=CCNc1nc(-c2ccc(Cl)cc2)cs1	CTSL1 counter 25
CC1(C)OC2OC(C3COC(=O)O3)C(OC(=O)c3ccccc3)C2O1 (stereo not given)	none (no result: HCV core dimer, PP1 inh, CTSL1 counter, PP5 inh)
COc1ccc2nc(C)cc(NCc3ccc(F)cc3)c2c1	Myeloid diff MLP active
O=C(CCC1CCCC1)Nc1cc(C(F)(F)F)ccc1N1CCOCC1	PP1 inh 17.0
C/C(CC(=O)Nc1cc(C)ccn1)=N\NC(=O)c1cccc(F)c1	Myeloid diff MLP active
Cc1ccc(C)c(N(CC(=O)N/N=C/c2ccc(-c3ccc([N+](=O)[O-])cc3)o2)S(=O)(=O)c2ccccc2)c1	HCV core dimer 52, NadD inh 32
Nc1ccc(-c2cnc(N)c(C(=O)c3cccnc3)n2)cn1	none (no result: HCV core dimer, PP1 inh, CTSL1 counter, PP5 inh)
Cc1ccc(C2C(C#N)=C(N)SC(N)=C2C#N)c(C)c1	Myeloid diff MLP active
Cc1sc2nc(CSc3nc4ccccc4c(=O)n3CCCN3CCOCC3)[nH]c(=O)c2c1C	Myeloid diff MLP active
N#CC1=C(N)OC2=C(CC/C2=C\c2ccccc2)C1c1ccccc1 (stereo not given)	HCV core dimer 55, NadD inh 33
CC(=O)NCCNc1nc2cc(-c3ccc(C)cc3)sc2c(=O)n1C	none (no result: HCV core dimer, PP1 inh, CTSL1 counter, PP5 inh)
